The record followed here is ChEMBL document CHEMBL1134569, “Synthesis and in vitro and in vivo antimalarial activity of new 4-anilinoquinolines” (J Med Chem, 2001).

Series [1] is described as follows: Cytotoxicity upon MPMs (mouse peritoneal macrophages) at 8 uM. The method in brief: (§1)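 Mouse peritoneal macrophages harvested 48 h after potato-starch stimulation and seeded at 30000 cells/well. After 24 h, washed and exposed to 2-fold drug dilutions in RPMI + 5% FCS (final DMSO below 0.5%) at 37 °C, 5% CO₂, for 7 days. Toxicity scored microscopically as toxic or not versus untreated controls.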

The test system of the next series is Plasmodium falciparum. The experiment in a line: Inhibitory activity against chloroquine-resistant Plasmodium falciparum FcB1R. In kind it is functional, organism-based.
The nature of series [2]: Cytotoxicity upon MPMs (mouse peritoneal macrophages) at 2 uM. The gist of the method: as §1
Series [3] is described as follows: Cytotoxicity upon MRC-5 cells (diploid embryonic lung cell line) at 32 uM. In kind it is cell-based, MRC5. The conditions noted are these: human. The method in brief: (§2)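 MRC-5 human diploid embryonic lung cells seeded at 5000/well, washed after 24 h, then given 2-fold drug dilutions in RPMI + 5% FCS (final DMSO below 0.5%). Incubated at 37 °C, 5% CO₂, for 7 days. MTT read-out at 540 nm, scored as percent absorbance reduction versus untreated controls.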

A short description of series [4]: Cytotoxicity upon MPMs (mouse peritoneal macrophages) at 32 uM. The method in brief:
as §1

A short description of series [5]: Cytotoxicity upon MRC-5 cells (diploid embryonic lung cell line) at 1 uM. Format: cell-based, MRC5. The conditions noted are these: human. The method in brief:
as §2

Series [6] can be described thus: Cytotoxicity upon MRC-5 cells (diploid embryonic lung cell line) at 8 uM. Format: cell-based, MRC5. The conditions noted are these: human. The method in brief:
as §2

Series [7] in a line: Cytotoxicity upon MRC-5 cells (diploid embryonic lung cell line) at 12.5 uM. Format: cell-based, MRC5. The note with it: human. The gist of the method: as §2
A short description of series [8]: Cytotoxicity upon MRC-5 cells (diploid embryonic lung cell line) at 3.1 uM. In kind it is cell-based, MRC5. The conditions noted are these: human. The gist of the method: as §2
Series [9] is described as follows: Cytotoxicity upon MRC-5 cells (diploid embryonic lung cell line) at 6.3 uM. Format: cell-based, MRC5. The note with it: human. The gist of the method: as §2

The structures appear in SMILES notation. Values joined by “and” are separate entries in the source; they are usually repeats but may differ in a detail not shown here. Equal entries are not always repeated.

For orientation: IC50 means the concentration needed to halve the response being measured. A lower IC50 goes with greater potency. Regarding `O=C(CN1CCCCC1)Nc1cc(CN2CCN(Cc3ccc([N+](=O)[O-])cc3)CC2)cc(Nc2ccnc3cc(Cl)ccc23)c1`, the Cytotoxicity entry in series [1] and in series [4] was “Cytotoxicity upon MPMs at 32 uM” each time. Moreover, in the series with Plasmodium falciparum (Plasmodium falciparum), the half-inhibitory concentration (IC50) amounted to 13.2 nM. Besides, the NT result in [2] is reported as “Cytotoxicity upon MPMs at 2 uM”. Further, in series [3], the cytotoxicity at 32 µM turned out to be 100%. This molecule showed a cytotoxicity at 1 µM in series [5] of 0%. In series [6], this molecule had a cytotoxicity at 8 µM of 99%.

As to `O=C(CN1CCCCC1)Nc1cc(CN2CCN(Cc3ccc(Cl)cc3)CC2)cc(Nc2ccnc3cc(Cl)ccc23)c1`, the Cytotoxicity result in [1] and in [4] was “Cytotoxicity upon MPMs at 32 uM” in each case. In the series with Plasmodium falciparum (Plasmodium falciparum), this molecule registered an IC50 of 11.5 nM. Also, the NT entry in series [2] is given as “Cytotoxicity upon MPMs at 2 uM”. Besides, in series [3], the cytotoxicity at 32 µM was 100%. The molecule also displayed a cytotoxicity at 1 µM in series [5] of 0%. The same molecule displayed a cytotoxicity at 8 µM in series [6] of 100%.

On to `O=C(CN1CCCCC1)Nc1cc(CN2CCN(Cc3ccccc3)CC2)cc(Nc2ccnc3cc(Cl)ccc23)c1`, for which the Cytotoxicity result in series [1] and in series [4] was “Cytotoxicity upon MPMs at 32 uM” throughout. Further, the concentration for half-maximal inhibition (IC50) with Plasmodium falciparum (Plasmodium falciparum) was 13 nM. For the same molecule, in [2], the NT result was “Cytotoxicity upon MPMs at 2 uM”. Further, in [3], the cytotoxicity at 32 µM turned out to be 100%. The molecule further had a cytotoxicity at 1 µM in series [5] of 0%. Also, the cytotoxicity at 8 µM in series [6] was found to be 100%.

Turning to `O=C(CN1CCCCC1)Nc1cc(CN2CCN(CCO)CC2)cc(Nc2ccnc3cc(Cl)ccc23)c1`, the Cytotoxicity result in [1] and in series [4] was “Cytotoxicity upon MPMs at 32 uM” in each case. In the series with Plasmodium falciparum (Plasmodium falciparum), this molecule registered an IC50 of 11.5 nM. Besides, the NT entry in series [2] is “Cytotoxicity upon MPMs at 2 uM”. Moreover, the cytotoxicity at 32 µM in series [3] was determined as 100%. The molecule also yielded a cytotoxicity at 1 µM in series [5] of 0%. This molecule also gave a cytotoxicity at 8 µM in series [6] of 100%.

As to `O=C(CN1CCCCC1)Nc1cc(CN2CCCC2)cc(Nc2ccnc3cc(Cl)ccc23)c1`, the Cytotoxicity entry in [1] and in series [4] was “Cytotoxicity upon MPMs at 32 uM” in each case. This molecule gave a half-inhibitory concentration (IC50) in the series on Plasmodium falciparum (Plasmodium falciparum) of 6.9 nM. Further, in series [2], the NT entry is recorded as “Cytotoxicity upon MPMs at 2 uM”. In series [3], this molecule showed a cytotoxicity at 32 µM of 100%. The cytotoxicity at 1 µM in series [5] was 0%. In addition, in series [6], the cytotoxicity at 8 µM turned out to be 100%.

Consider `O=C(CN1CCCCC1)Nc1cc(CN2CCN(Cc3ccc4c(c3)OCO4)CC2)cc(Nc2ccnc3cc(Cl)ccc23)c1`, for which the Cytotoxicity result in series [1] and in series [4] was “Cytotoxicity upon MPMs at 32 uM” each time. Moreover, it took 6.9 nM to reach half-maximal inhibition in the series with Plasmodium falciparum (Plasmodium falciparum) (IC50). Moreover, in series [2], the NT result is reported as “Cytotoxicity upon MPMs at 2 uM”. In series [3], this molecule gave a cytotoxicity at 32 µM of 100%. Also, the cytotoxicity at 1 µM in series [5] came out at 86%. In series [6], the cytotoxicity at 8 µM is 99%.

For the molecule `CC(C)(C)NCc1cc(NC(=O)CN2CCCCC2)cc(Nc2ccnc3cc(Cl)ccc23)c1`, the Cytotoxicity result in series [1] and in series [4] was “Cytotoxicity upon MPMs at 32 uM” in each case. Besides, in the series on Plasmodium falciparum (Plasmodium falciparum), the IC50 was determined as 3.7 nM. Also, in series [2], the NT entry was “Cytotoxicity upon MPMs at 2 uM”. In [3], this molecule showed a cytotoxicity at 32 µM of 100%. Further, the cytotoxicity at 1 µM in [5] was found to be 0%. For the same molecule, the cytotoxicity at 8 µM in series [6] amounted to 100%.

The molecule `O=C(CNCc1ccc(Cl)cc1)Nc1cc(CO)cc(Nc2ccnc3cc(Cl)ccc23)c1` displayed a cytotoxicity at 12.5 µM in [7] of 0%. Further, the IC50 with Plasmodium falciparum (Plasmodium falciparum) turned out to be 855 nM. For the same molecule, in series [8], the cytotoxicity at 3.1 µM was 0%. In addition, the cytotoxicity at 6.3 µM in series [9] came to 0%.

The molecule `O=C(CN1CCc2ccccc2C1)Nc1cc(CO)cc(Nc2ccnc3cc(Cl)ccc23)c1` registered a cytotoxicity at 12.5 µM in series [7] of 0%. This molecule gave an IC50 in the series on Plasmodium falciparum (Plasmodium falciparum) of 1450 nM. Moreover, the cytotoxicity at 3.1 µM in series [8] turned out to be 0%. For the same molecule, the cytotoxicity at 6.3 µM in [9] is 0%.

In the case of `CN1CCN(Cc2cc(NC(=O)CN3CCCCC3)cc(Nc3ccnc4cc(Cl)ccc34)c2)CC1`, the Cytotoxicity result in [1] and in [4] was “Cytotoxicity upon MPMs at 32 uM” in each case. Further, inhibition with Plasmodium falciparum (Plasmodium falciparum) was half-maximal at 7.5 nM (IC50). For the same molecule, the NT entry in [2] was “Cytotoxicity upon MPMs at 2 uM”. In addition, the cytotoxicity at 32 µM in series [3] was determined as 83%. In series [5], this molecule yielded a cytotoxicity at 1 µM of 0%. In addition, the cytotoxicity at 8 µM in [6] worked out at 80%.

Turning to `COc1ccc(CN2CCN(Cc3cc(NC(=O)CN4CCCCC4)cc(Nc4ccnc5cc(Cl)ccc45)c3)CC2)cc1`, the Cytotoxicity result in series [1] and in [4] was “Cytotoxicity upon MPMs at 32 uM” throughout. The IC50 in the series on Plasmodium falciparum (Plasmodium falciparum) turned out to be 11 nM. For the same molecule, the NT entry in [2] was “Cytotoxicity upon MPMs at 2 uM”. In series [3], the cytotoxicity at 32 µM stood at 100%. The cytotoxicity at 1 µM in series [5] was found to be 50%. In series [6], this molecule yielded a cytotoxicity at 8 µM of 100%.

Regarding `O=C(CN1CCC(O)CC1)Nc1cc(CO)cc(Nc2ccnc3cc(Cl)ccc23)c1`, the cytotoxicity at 12.5 µM in [7] was 0%. In addition, the midpoint of inhibition in the series on Plasmodium falciparum (Plasmodium falciparum), the IC50, lay at 1050 nM. In series [8], this molecule had a cytotoxicity at 3.1 µM of 0%. The molecule further gave a cytotoxicity at 6.3 µM in series [9] of 0%.

In the case of `O=C(CN1CCCCC1)Nc1cc(CNCc2ccc(C(F)(F)F)cc2)cc(Nc2ccnc3cc(Cl)ccc23)c1`, the Cytotoxicity entry in [1] and in [4] was “Cytotoxicity upon MPMs at 32 uM” in each case. Moreover, the IC50 in the series with Plasmodium falciparum (Plasmodium falciparum) is 5.5 nM. The NT result in series [2] was “Cytotoxicity upon MPMs at 2 uM”. This molecule yielded a cytotoxicity at 32 µM in [3] of 100%. Besides, the cytotoxicity at 1 µM in [5] was found to be 0%. The molecule also showed a cytotoxicity at 8 µM in [6] of 100%.

In the case of `O=C(CN1CCCCC1)Nc1cc(CNCCN2CCCC2)cc(Nc2ccnc3cc(Cl)ccc23)c1`, the IC50 with Plasmodium falciparum is 6.6 nM and 7.9 nM; in the series with Plasmodium falciparum (Plasmodium falciparum) it was 10.2 nM. Also, in series [2], the NT entry is “Cytotoxicity upon MPMs at 2 uM”. In [3], this molecule gave a cytotoxicity at 32 µM of 100%. In series [4], the Cytotoxicity result is on record as “Cytotoxicity upon MPMs at 32 uM”. In series [6], this molecule came in with a cytotoxicity at 8 µM of 100%.

Take `O=C(CN1CCCCC1)Nc1cc(CNc2ccccc2)cc(Nc2ccnc3cc(Cl)ccc23)c1`: the Cytotoxicity result in [1] and in series [4] was “Cytotoxicity upon MPMs at 32 uM” each time. The same molecule came in with a half-inhibitory concentration (IC50) in the series with Plasmodium falciparum (Plasmodium falciparum) of 21.2 nM. Further, in series [2], the NT result is reported as “Cytotoxicity upon MPMs at 2 uM”. In series [3], the cytotoxicity at 32 µM is 100%. This molecule also had a cytotoxicity at 1 µM in [5] of 0%. For the same molecule, the cytotoxicity at 8 µM in [6] amounted to 100%.

For `O=C(CN1CCCCC1)Nc1cc(CN2CCN(c3ccccc3)CC2)cc(Nc2ccnc3cc(Cl)ccc23)c1`, the Cytotoxicity result in series [1] and in [4] was “Cytotoxicity upon MPMs at 32 uM” in each case. 5.5 nM corresponded to half-maximal inhibition in the series with Plasmodium falciparum (Plasmodium falciparum) (IC50). The NT entry in series [2] is “Cytotoxicity upon MPMs at 2 uM”. In series [3], the cytotoxicity at 32 µM amounted to 100%. This molecule gave a cytotoxicity at 1 µM in [5] of 0%. This molecule came in with a cytotoxicity at 8 µM in series [6] of 100%.

Turning to `O=C(CN1CCCCC1)Nc1cc(CNCc2ccccc2)cc(Nc2ccnc3cc(Cl)ccc23)c1`, the Cytotoxicity result in series [1] and in series [4] was “Cytotoxicity upon MPMs at 32 uM” each time. In addition, inhibition in the series with Plasmodium falciparum (Plasmodium falciparum) was half-maximal at 8.5 nM (IC50). Besides, the NT entry in series [2] is on record as “Cytotoxicity upon MPMs at 2 uM”. Further, the cytotoxicity at 32 µM in series [3] worked out at 100%. In [5], this molecule registered a cytotoxicity at 1 µM of 96%. This molecule showed a cytotoxicity at 8 µM in series [6] of 100%.
